We go through three compounds from PMC7557949 (ACS Omega, 2020).

The structures appear in SMILES notation. ≈ marks a conversion by molar mass, not a printed value.

In assay [1] the test system is C. albicans (ATCC:10231). Kind of assay: MIC, twofold serial dilution in agar. The format is cell-based, Candida albicans. In short, it runs like this:
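Test compound and reference drugs (ampicillin, gentamicin, nystatin) were made as 1000 μg/mL DMSO stocks, then diluted twofold to 500, 250, 125, 62.5 and 31.25 μg/mL. Dilutions were mixed into sterile nutrient agar, and a defined microbial inoculum was applied to the agar surface. Plates incubated at 37 °C in a humid chamber.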

In assay [2] the test system is C. albicans (ATCC:10231). Kind of assay: Agar well diffusion, inhibition zone. Format: cell-based, Candida albicans. The note with it: 15 mg/mL, 100 μL per well; mm ± SD. An outline of the steps:
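Fungal plates were poured and agar dried 15 min. 6 mm wells were cut with a sterile borer and filled with 100 μL test compound solution at 15 mg/mL. Inhibition zone diameter (mm) was read after 48 h incubation. Triplicate, reported as mm ± SD.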
Background: Agar diffusion results depend on both activity and mobility in agar.

For assay [3], the system named is E. coli (ATCC:3008). Kind of assay: Agar well diffusion, inhibition zone. The format is cell-based, Escherichia coli. The note with it: 15 mg/mL, 100 μL per well; mm ± SD. An outline of the steps:
(§1)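 Agar well diffusion. Saline inoculum adjusted to McFarland 0.5 ([…]), i.e. OD 0.13 at 625 nm, and swabbed over dried agar. After 15 min drying, 6 mm wells received 100 μL of test compound at 15 mg/mL. Plates incubated at 37 °C; bacterial zones read in mm after 24 h incubation […]. Triplicate, reported as mm ± SD. Gentamicin and ampicillin served as reference drugs.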

In assay [4] the test system is S. aureus (ATCC:6538). The assay can be described thus: MIC, twofold serial dilution in agar. The format is cell-based. The note with it: Staphylococcus aureus, read-out: MIC, S. aureus (ATCC:6538).
In assay [5] the test system is S. mutans (ATCC:25175). Kind of assay: Agar well diffusion, inhibition zone. The format is cell-based. The note with it: Streptococcus mutans, 24 h, read-out: diameter of the IZ, S. mutans (ATCC:25175). In short, it runs like this:
as §1

Assay [6] relates to S. mutans (ATCC:25175). The assay can be described thus: MIC, twofold serial dilution in agar. Format: cell-based. The note with it: Streptococcus mutans, read-out: MIC, S. mutans (ATCC:25175).
The target of assay [7] is T1, dihydrofolate reductase (DHFR) (Homo sapiens, UniProt P00374).
T1 sequence (P00374 1-187): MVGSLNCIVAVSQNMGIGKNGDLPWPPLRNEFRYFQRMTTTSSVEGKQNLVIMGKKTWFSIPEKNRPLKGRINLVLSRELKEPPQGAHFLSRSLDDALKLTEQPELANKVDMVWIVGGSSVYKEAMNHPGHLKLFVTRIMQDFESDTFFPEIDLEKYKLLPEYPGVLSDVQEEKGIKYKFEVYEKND
The assay can be described thus: DHFR inhibitor screening assay. The format is biochemical.

Assay [8] has as its system P. aeruginosa (ATCC:27853). Kind of assay: MIC, twofold serial dilution in agar. The format is cell-based. The note with it: Pseudomonas aeruginosa, read-out: MIC, P. aeruginosa (ATCC:27853).
Another assay deals with K. pneumonia (ATCC:4415). Kind of assay: MIC, twofold serial dilution in agar. Format: cell-based. The note with it: Klebsiella pneumoniae, read-out: MIC, K. pneumonia (ATCC:4415).
In assay [9] the test system is E. coli (ATCC:3008). Kind of assay: MIC, twofold serial dilution in agar. Format: cell-based. The note with it: Escherichia coli, read-out: MIC, E. coli (ATCC:3008).
Assay [10] relates to P. aeruginosa (ATCC:27853). The assay can be described thus: Agar well diffusion, inhibition zone. The format is cell-based, Pseudomonas aeruginosa. The note with it: 15 mg/mL, 100 μL per well; mm ± SD. In short, it runs like this:
as §1

The subject of assay [11] is S. aureus (ATCC:6538). The assay can be described thus: Agar well diffusion, inhibition zone. The format is cell-based, Staphylococcus aureus. The note with it: Staphylococcus aureus, 24 h, read-out: diameter of the IZ, S. aureus (ATCC:6538). In short, it runs like this:
as §1

For the compound `C[C@@H]1[C@H](O)[C@@H](C)/C=C/C=C/CC/C=C/C=C/C=C/C=C/C(O[C@H]2O[C@H](C)[C@@H](O)[C@H](N)[C@@H]2O)CC2O[C@](O)(CC(O)C(O)CCC(O)CC(O)CC(O)CC(=O)O[C@H]1C)CC(O)C2C(=O)O` (stereo partly shown) [nystatin, reference compound], the “MIC, C. albicans (ATCC:10231)” value in the assay on C. albicans (ATCC:10231) [1] was determined as 31.25 µg/mL (≈ 33.7 µM). For the same compound, in the assay on C. albicans (ATCC:10231) [2], the “diameter of the IZ, C. albicans (ATCC:10231)” value is given as 28.0 ± 0.2 mm.

The MIC is the lowest concentration that inhibits growth of the organism. The IC50 is the concentration that inhibits the measured activity by half. Consider `Nc1ccc(S(=O)(=O)Nc2ncccn2)cc1` [sulfadiazine, reference compound], for which the “diameter of the IZ, E. coli (ATCC:3008)” value in the assay on E. coli (ATCC:3008) [3] turned out to be 19.8 ± 0.4 mm. Besides, the MIC was determined as 500 µg/mL (≈ 2000 µM) in the assay with S. aureus (ATCC:6538) [4]; 125 µg/mL (≈ 499 µM) with S. mutans (ATCC:25175) [6]; 250 µg/mL (≈ 999 µM) in assay [8]; 250 µg/mL (≈ 999 µM) in the assay on K. pneumonia (ATCC:4415); 250 µg/mL (≈ 999 µM) with E. coli (ATCC:3008) [9]. The values for the zone of inhibition at 15000 µg/mL in the assay with S. mutans (ATCC:25175) [5] and in the assay on S. aureus (ATCC:6538) [11] were 16.3 ± 1.1 mm and 31.3 ± 2.1 mm, respectively. In addition, the “diameter of the IZ, C. albicans (ATCC:10231)” value with C. albicans (ATCC:10231) [2] is “no activity”. Besides, the IC50 in assay [7] (IC50 on the DHFR, average of three measurements) is 803 nM. Moreover, the inhibition at 0.01 µg/mL in assay [7] (read-out: percent inhibition of DHFR at 0.01 (μg/mL)) turned out to be 28.7%. Moreover, the inhibition at 0.1 µg/mL in assay [7] (read-out: percent inhibition of DHFR at 0.1 (μg/mL)) turned out to be 46.8%. The inhibition at 1 µg/mL in assay [7] (read-out: percent inhibition of DHFR at 1 (μg/mL)) is 60.2%. Moreover, the inhibition at 10 µg/mL in assay [7] (read-out: percent inhibition of DHFR at 10 (μg/mL)) amounted to 76.7%. Also, in assay [10], the “diameter of the IZ, P. aeruginosa (ATCC:27853)” value is reported as 24.0 ± 1.4 mm.

As to `CNC(C)C1CCC(N)C(OC2C(N)CC(N)C(OC3OCC(C)(O)C(NC)C3O)C2O)O1` (stereo not shown) [gentamicin], the “diameter of the IZ, E. coli (ATCC:3008)” value in the assay with E. coli (ATCC:3008) [3] was found to be 25.0 ± 0.1 mm. Also, the MIC was determined as 125 µg/mL (≈ 262 µM) in assay [8], 62.5 µg/mL (≈ 131 µM) with K. pneumonia (ATCC:4415) and 31.2 µg/mL (≈ 65.4 µM) in the assay on E. coli (ATCC:3008) [9]. The “diameter of the IZ, P. aeruginosa (ATCC:27853)” value in [10] was found to be 35.0 ± 0.1 mm.
